Data published in ChEMBL document CHEMBL2150929, “Lipidated peptidomimetics with improved antimicrobial activity” (ACS Med Chem Lett, 2012).
In brackets after ≈: the same amount, converted by molar mass. Activity calls are given as the source filed them. The calls are words filed in the database; no cut-off is given here.

Key:
[1] = tested on: Escherichia coli; experiment: Antimicrobial activity against Escherichia coli JM109 after 24 hrs by broth micro-dilution method; type: functional; details: JM109, 24 h
[2] = tested on: Klebsiella pneumoniae; experiment: Antimicrobial activity against Klebsiella pneumoniae ATCC 13383 after 24 hrs by broth micro-dilution method; type: functional; details: ATCC 13383, 24 h
[3] = Toxicity in RBC assessed as hemolysis; type: cell-based, Erythrocyte; details: for HC10: erythrocyte; for HC50: red blood cells (RBC)
Procedure, shortened: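 Hemolysis of red blood cells measured over a concentration range. H10 and H50 are the concentrations giving 10% and 50% hemolysis.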

[4] = tested on: Candida albicans; experiment: Antimicrobial activity against Candida albicans ATCC 10231 after 48 hrs by broth micro-dilution method; type: functional; details: ATCC 10231, 48 h
[5] = tested on: Enterococcus faecalis; experiment: Antimicrobial activity against Vancomycin-resistant Enterococcus faecalis ATCC 700802 after 24 hrs by broth micro-dilution method; type: functional; details: ATCC 700802, 24 h
Procedure, shortened: (§1)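 MIC read as the lowest concentration giving complete inhibition of bacterial growth after 24 h of incubation. Pexiganan and a linear α-AApeptide were run alongside as positive controls.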

[6] = tested on: Staphylococcus epidermidis; experiment: Antimicrobial activity against methicillin-resistant Staphylococcus epidermidis RP62A after 24 hrs by broth micro-dilution method; type: functional; procedure, shortened: as §1
[7] = tested on: Pseudomonas aeruginosa; experiment: Antimicrobial activity against Pseudomonas aeruginosa ATCC 27853 after 24 hrs by broth micro-dilution method; type: functional; details: ATCC 27853, 24 h
[8] = tested on: Staphylococcus aureus; experiment: Antimicrobial activity against methicillin-resistant Staphylococcus aureus ATCC 33592 after 24 hrs by broth micro-dilution method; type: functional; details: ATCC 33592, 24 h; procedure, shortened: as §1
[9] = tested on: Bacillus subtilis; experiment: Antimicrobial activity against Bacillus subtilis BR151 after 24 hrs by broth micro-dilution method; type: functional; details: BR151, 24 h
[10] = tested on: Escherichia coli; experiment: Induction of membrane disruption in Escherichia coli JM109 at 10 ug/ml after 2 hrs by Propidium iodide-staining based fluorescence microscopy; type: functional, organism-based
Procedure, shortened: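 E. coli exposed to 10 μg/mL for 2 h, then stained with DAPI, which labels all cells, and propidium iodide, which enters cells with damaged membranes. Red PI fluorescence imaged by fluorescence microscopy against untreated controls.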

Row | Compound | MIC [1] [µg/mL] | MIC [2] [µg/mL] | HC10 [3] [µg/mL] | HC50 [3] [µg/mL] | MIC [4] [µg/mL] | MIC [5] [µg/mL] | MIC [6] [µg/mL] | MIC [7] [µg/mL] | MIC [8] [µg/mL] | MIC [9] [µg/mL] | Activity [10]
1 | CCCCCCCCCCCCCCCC(=O)NCCN(C(C)=O)[C@@H](C)C(=O)NCCN(C(C)=O)[C@@H](C)C(=O)NCCN(C(=O)CCCN)[C@@H](CCCCN)C(=O)NCCN(C(=O)CCCN)[C@@H](CCCCN)C(=O)NCCN(C(=O)CCCN)[C@@H](CCCCN)C(N)=O | 4 (≈ 2.99 µM) | 20 (≈ 15 µM) | 100 | > 500 | 10 (≈ 7.48 µM) | 20 (≈ 15 µM) | 10 (≈ 7.48 µM) | 10 (≈ 7.48 µM) | 8 (≈ 5.98 µM) | 4 (≈ 2.99 µM) | –
2 | CCCCCCCCCCCCCCCC(=O)NCCN(C(=O)CCC(C)C)[C@@H](CCCCN)C(=O)NCCN(C(=O)CCC(C)C)[C@@H](CCCCN)C(N)=O | > 50 | > 50 | > 500 | > 500 | 2 (≈ 2.52 µM) | 1 (≈ 1.26 µM) | 10 (≈ 12.6 µM) | > 50 | 5 (≈ 6.3 µM) | 2 (≈ 2.52 µM) | –
3 | CCCCCCCCCCCCCCCC(=O)NCCN(C(=O)CCc1ccccc1)[C@@H](CCCCN)C(=O)NCCN(C(=O)CCc1ccccc1)[C@@H](CCCCN)C(N)=O | > 50 | > 50 | > 500 | > 500 | 2 (≈ 2.32 µM) | 3 (≈ 3.48 µM) | 15 (≈ 17.4 µM) | > 50 | 8 (≈ 9.28 µM) | 4 (≈ 4.64 µM) | –
4 | CCCCCCCCCCCCCCCC(=O)NCCN(C(=O)CCCN)[C@@H](Cc1ccccc1)C(=O)NCCN(C(=O)CCCN)[C@@H](Cc1ccccc1)C(=O)NCCN(C(=O)CCCN)[C@@H](Cc1ccccc1)C(N)=O | 8 (≈ 7.4 µM) | > 50 | 50 | 300 | 3 (≈ 2.77 µM) | 4 (≈ 3.7 µM) | 8 (≈ 7.4 µM) | 20 (≈ 18.5 µM) | 4 (≈ 3.7 µM) | 2 (≈ 1.85 µM) | –
5 | H-GIGKFLKKAKKFGKAFVKILKK-NH2 [PEXIGANAN] | 8 | 8 | 181 | 495 | 124 | 32 | 8 | 8 | 16 | 4 | –
6 | CCCCCCCCCCCCCCCC(=O)NCCN(C(=O)CCCN)[C@@H](Cc1ccccc1)C(=O)NCCN(C(=O)CCCN)[C@@H](Cc1ccccc1)C(=O)NCCN(C(=O)CCCN)[C@@H](Cc1ccccc1)C(=O)NCCN(C(=O)CCCN)[C@@H](Cc1ccccc1)C(=O)NCCN(C(=O)CCCN)[C@@H](Cc1ccccc1)C(N)=O | 4 (≈ 2.45 µM) | 8 (≈ 4.9 µM) | 20 | 250 | 4 (≈ 2.45 µM) | 4 (≈ 2.45 µM) | 10 (≈ 6.13 µM) | 12 (≈ 7.35 µM) | 8 (≈ 4.9 µM) | 4 (≈ 2.45 µM) | Active
7 | CCCCCCCCCCCCCCCC(=O)NCCN(C(C)=O)[C@@H](C)C(=O)NCCN(C(C)=O)[C@@H](C)C(=O)NCCN(C(=O)CCCN)[C@@H](Cc1ccccc1)C(=O)NCCN(C(=O)CCCN)[C@@H](Cc1ccccc1)C(=O)NCCN(C(=O)CCCN)[C@@H](Cc1ccccc1)C(N)=O | 30 (≈ 21.5 µM) | 8 (≈ 5.74 µM) | 40 | 400 | 20 (≈ 14.3 µM) | 4 (≈ 2.87 µM) | 4 (≈ 2.87 µM) | 8 (≈ 5.74 µM) | 4 (≈ 2.87 µM) | 2 (≈ 1.43 µM) | –
8 | CCCCCCCCCCCCCCCC(=O)NCCN(C(=O)CCc1ccccc1)[C@@H](CCCCN)C(=O)NCCN(C(=O)CCc1ccccc1)[C@@H](CCCCN)C(=O)NCCN(C(=O)CCc1ccccc1)[C@@H](CCCCN)C(N)=O | > 50 | > 50 | 15 | 150 | > 50 | 10 (≈ 8.58 µM) | 20 (≈ 17.2 µM) | > 50 | 8 (≈ 6.86 µM) | 2 (≈ 1.72 µM) | –
